Measurements: ChEMBL document CHEMBL4368918, “Structure-Based Design of Inhibitors Selective for Human Proteasome β2c or β2i Subunits” (J Med Chem, 2019)

How the values were obtained:
[1] = target: T1, Proteasome subunit beta type-10 (Homo sapiens, UniProt P40306); assay: Inhibition of 20S immunoproteasome beta 2 (unknown origin) by cell based ABPP assay
T1 sequence (P40306 whole entry): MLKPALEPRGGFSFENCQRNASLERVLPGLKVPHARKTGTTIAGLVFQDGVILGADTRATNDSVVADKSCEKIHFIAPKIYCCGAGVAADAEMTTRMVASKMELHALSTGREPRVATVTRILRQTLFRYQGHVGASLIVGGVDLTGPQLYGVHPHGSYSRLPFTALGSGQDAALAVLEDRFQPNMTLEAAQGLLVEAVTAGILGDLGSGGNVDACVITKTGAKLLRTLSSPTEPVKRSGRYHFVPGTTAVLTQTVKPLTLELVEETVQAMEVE
In short: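 Living RPMI-8226 cells, (5–8) ×10^5 cells/mL, exposed to inhibitor 1 h at 37 °C, washed, lysed in digitonin buffer 1 h on ice; residual activity labelled with cocktail ABPs, SDS-PAGE in-gel fluorescence, bands divided by mock, Coomassie staining to correct loading. IC50 from mean of three independent experiments.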

[2] = organism: Homo sapiens; assay: Selectivity ratio of IC50 for 20S immunoproteasome beta 2 (unknown origin) to IC50 for 20S constitutive proteasome beta 2 trypsin-like activity (unknown origin)
[3] = target: T2, Proteasome Macropain subunit MB1 (Homo sapiens, UniProt P28074); assay: Inhibition of 20S constitutive proteasome beta 5 chymotrypsin-like activity in human Raji cell lysates after 1 hr by competitive ABPP assay; format: subcellular, Lysate
T2 sequence (P28074 whole entry): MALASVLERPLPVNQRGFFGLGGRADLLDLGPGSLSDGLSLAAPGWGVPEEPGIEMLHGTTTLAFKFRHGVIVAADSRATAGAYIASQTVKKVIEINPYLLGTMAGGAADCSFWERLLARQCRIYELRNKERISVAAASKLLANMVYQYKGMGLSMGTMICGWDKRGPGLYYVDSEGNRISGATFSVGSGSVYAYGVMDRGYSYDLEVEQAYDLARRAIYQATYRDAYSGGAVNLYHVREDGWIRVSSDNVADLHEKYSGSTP

[4] = target: T3, Proteasome subunit beta type-8 (Homo sapiens, UniProt P28062); assay: Inhibition of 20S immunoproteasome beta 5 in human Raji cell lysates after 1 hr by competitive ABPP assay; format: subcellular, Lysate
T3 sequence (P28062 whole entry): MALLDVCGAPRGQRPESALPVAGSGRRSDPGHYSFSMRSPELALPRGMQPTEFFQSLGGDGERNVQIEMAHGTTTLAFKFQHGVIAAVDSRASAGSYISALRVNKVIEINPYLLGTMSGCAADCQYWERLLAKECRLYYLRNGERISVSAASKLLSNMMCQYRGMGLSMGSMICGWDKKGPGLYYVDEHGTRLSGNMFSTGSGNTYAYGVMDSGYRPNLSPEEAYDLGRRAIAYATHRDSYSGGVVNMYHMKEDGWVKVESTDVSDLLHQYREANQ

[5] = target: T4, Proteasome subunit beta type-6 (Homo sapiens, UniProt P28072); assay: Inhibition of 20S constitutive proteasome beta 1 caspase-like activity in human Raji cell lysates after 1 hr by competitive ABPP assay; format: subcellular, Lysate
T4 sequence (P28072 whole entry): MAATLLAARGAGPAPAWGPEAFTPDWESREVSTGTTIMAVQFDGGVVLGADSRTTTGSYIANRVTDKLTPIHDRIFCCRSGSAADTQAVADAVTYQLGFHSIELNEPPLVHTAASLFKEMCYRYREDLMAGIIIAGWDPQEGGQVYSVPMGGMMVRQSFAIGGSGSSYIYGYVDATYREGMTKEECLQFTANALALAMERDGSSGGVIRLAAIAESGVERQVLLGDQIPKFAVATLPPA
In short: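 Raji cells were sonicated in 3 volumes of Tris pH 7.5 lysis buffer containing DTT, MgCl₂, sucrose, 2 mM ATP and 0.05% digitonin. Lysate (5 μg protein, in buffer with 2 mM ATP and glycerol) was preincubated with inhibitor for 1 h at 37 °C, then with a cocktail of three fluorescent ABPs for 1 h. In-gel fluorescence densitometry was normalized to mock. IC50 came from the mean of three experiments.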

[6] = target: T5, Proteasome subunit beta type-9 (Homo sapiens, UniProt P28065); assay: Inhibition of 20S immunoproteasome beta 1 in human Raji cell lysates after 1 hr by competitive ABPP assay; format: subcellular, Lysate
T5 sequence (P28065 whole entry): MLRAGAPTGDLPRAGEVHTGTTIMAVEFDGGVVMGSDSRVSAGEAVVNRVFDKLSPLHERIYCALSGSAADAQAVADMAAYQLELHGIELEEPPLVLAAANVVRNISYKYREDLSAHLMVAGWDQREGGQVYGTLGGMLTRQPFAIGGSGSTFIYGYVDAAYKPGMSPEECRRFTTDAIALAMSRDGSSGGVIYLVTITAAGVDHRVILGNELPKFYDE
In short: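 Raji cells were sonicated in 3 volumes of Tris pH 7.5 lysis buffer containing DTT, MgCl₂, sucrose, 2 mM ATP and 0.05% digitonin. Lysate (5 μg protein, in buffer with 2 mM ATP and glycerol) was preincubated with inhibitor for 1 h at 37 °C, then with a cocktail of three fluorescent ABPs for 1 h. […] In-gel fluorescence densitometry was normalized to mock. IC50 came from the mean of three experiments.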

SMILES: Cc1ncc(C(=O)N[C@@H](CC(C)C)C(=O)N[C@@H](CCC2CCCCC2)C(=O)N[C@H](/C=C/S(C)(=O)=O)Cc2ccc(CN)cc2)s1
- IC50 [1]: 280 nM
- Ratio IC50 [2]: 25

SMILES: COc1ccc(C[C@H](NC(=O)[C@H](C)NC(=O)CN2CCOCC2)C(=O)N[C@@H](C[C@H]2CCC[C@@H]3CCCC[C@@H]32)C(=O)[C@@]2(C)CO2)cc1
- IC50 [3]: > 100000 nM
- IC50 [4]: > 100000 nM
- IC50 [5]: > 100000 nM
- IC50 [6]: > 100000 nM

SMILES: CC1CCC(C[C@H](NC(=O)[C@@H](NC(=O)[C@H](Cc2ccc(CN)cc2)NC(=O)[C@H](Cc2ccccc2)N=[N+]=[N-])C(C)C)C(=O)[C@@]2(C)CO2)CC1 (stereo not given in full)
- Ratio IC50 [2]: 1

SMILES: CC(C)C[C@H](NC(=O)[C@H](Cc1ccccc1)N=[N+]=[N-])C(=O)N[C@@H](CC(C)(C)F)C(=O)N[C@H](/C=C/S(C)(=O)=O)Cc1ccc(CN)cc1
- IC50 [1]: 47 nM
- Ratio IC50 [2]: 3

SMILES: COc1ccc(C[C@H](NC(=O)[C@H](C)NC(=O)CN2CCOCC2)C(=O)N[C@@H](CCC2CCCCC2)C(=O)[C@@]2(C)CO2)cc1
- IC50 [3]: 5000 nM
- IC50 [5]: > 100000 nM
- IC50 [6]: > 100000 nM

SMILES: Cc1ncc(C(=O)N[C@H](C(=O)N[C@@H](CC(C)C)C(=O)N[C@H](/C=C/S(C)(=O)=O)Cc2ccc(CN)cc2)C2CCCCC2)s1
- IC50 [1]: 61 nM
- Ratio IC50 [2]: 1

SMILES: COc1ccc(C[C@H](NC(=O)[C@H](C)NC(=O)CN2CCOCC2)C(=O)N[C@@H](C[C@H]2CCCC3CCCCC32)C(=O)[C@@]2(C)CO2)cc1 (stereo not given in full)
- IC50 [3]: > 100000 nM
- IC50 [4]: > 100000 nM
- IC50 [5]: > 100000 nM
- IC50 [6]: > 100000 nM

SMILES: CC(C)C[C@H](NC(=O)[C@H](CC(C)C)NC(=O)[C@H](Cc1ccccc1)NC(=O)CN=[N+]=[N-])C(=O)N[C@H](/C=C/S(C)(=O)=O)Cc1ccc(CN)cc1
- IC50 [1]: 22 nM
- Ratio IC50 [2]: 0.6

SMILES: Cc1ncc(C(=O)N[C@@H](CC(C)C)C(=O)N[C@@H](CC(C)C)C(=O)N[C@H](/C=C/S(C)(=O)=O)Cc2ccc(CN)cc2)s1
- IC50 [1]: 700 nM
- Ratio IC50 [2]: 10

SMILES: Cc1ncc(C(=O)N[C@@H](CC2CCCC3CCCCC32)C(=O)N[C@@H](CC(C)C)C(=O)N[C@H](/C=C/S(C)(=O)=O)Cc2ccc(CN)cc2)s1 (stereo not given in full)
- IC50 [1]: 48000 nM
- Ratio IC50 [2]: 21

SMILES: CC(C)[C@H](NC(=O)[C@H](Cc1ccc(CN)cc1)NC(=O)[C@H](Cc1ccccc1)N=[N+]=[N-])C(=O)N[C@@H](CC1CCC(C2CCCCC2)CC1)C(=O)[C@@]1(C)CO1 (stereo not given in full)
- Ratio IC50 [2]: 1.6

SMILES: CC(C)C[C@H](NC(=O)CN1CCOCC1)C(=O)N[C@@H](CC(C)C)C(=O)N[C@H](/C=C/S(C)(=O)=O)Cc1ccc(CN)cc1
- IC50 [1]: 47 nM
- Ratio IC50 [2]: 1

SMILES: COC1CCC(C[C@H](NC(=O)[C@H](CC(C)C)NC(=O)c2cnc(C)s2)C(=O)N[C@H](/C=C/S(C)(=O)=O)Cc2ccc(CN)cc2)CC1 (stereo not given in full)
- IC50 [1]: 360 nM
- Ratio IC50 [2]: 8

SMILES: Cc1ncc(C(=O)N[C@@H](CC2CCC3CCCCC3C2)C(=O)N[C@@H](CC(C)C)C(=O)N[C@H](/C=C/S(C)(=O)=O)Cc2ccc(CN)cc2)s1 (stereo not given in full)
- IC50 [1]: 4100 nM
- Ratio IC50 [2]: 8

SMILES: Cc1ncc(C(=O)N[C@@H](CC(C)C)C(=O)N[C@@H](CC2CCC(C)CC2)C(=O)N[C@H](/C=C/S(C)(=O)=O)Cc2ccc(CN)cc2)s1 (stereo not given in full)
- IC50 [1]: 200 nM
- Ratio IC50 [2]: 7

SMILES: Cc1ncc(C(=O)N[C@@H](CC(C)C)C(=O)N[C@@H](CC2CCC(C3CCCCC3)CC2)C(=O)N[C@H](/C=C/S(C)(=O)=O)Cc2ccc(CN)cc2)s1 (stereo not given in full)
- IC50 [1]: 45 nM
- Ratio IC50 [2]: 3

SMILES: CC(C)C[C@H](NC(=O)c1cnccn1)C(=O)N[C@@H](C)C(=O)N[C@H](/C=C/S(C)(=O)=O)Cc1ccc(CN)cc1
- IC50 [1]: 1350 nM
- Ratio IC50 [2]: 6

SMILES: Cc1ncc(C(=O)N[C@@H](CC2CCC(C3CCCCC3)CC2)C(=O)N[C@@H](CC(C)C)C(=O)N[C@H](/C=C/S(C)(=O)=O)Cc2ccc(CN)cc2)s1 (stereo not given in full)
- IC50 [1]: > 10000 nM
- Ratio IC50 [2]: > 3

SMILES: Cc1ncc(C(=O)N[C@@H](CC(C)C)C(=O)N[C@@H](CC2CCC3CCCCC3C2)C(=O)N[C@H](/C=C/S(C)(=O)=O)Cc2ccc(CN)cc2)s1 (stereo not given in full)
- IC50 [1]: 170 nM
- Ratio IC50 [2]: 10

SMILES: Cc1ncc(C(=O)N[C@@H](CC2CCCCC2)C(=O)N[C@@H](CC2CCCCC2)C(=O)N[C@H](/C=C/S(C)(=O)=O)Cc2ccc(CN)cc2)s1
- IC50 [1]: 420 nM
- Ratio IC50 [2]: 11

SMILES: Cc1ncc(C(=O)N[C@@H](CC(C)C)C(=O)N[C@@H](CC2CCCCC2)C(=O)N[C@H](/C=C/S(C)(=O)=O)Cc2ccc(CN)cc2)s1
- IC50 [1]: 260 nM
- Ratio IC50 [2]: 7

SMILES: CC(C)C[C@H](NC(=O)[C@H](Cc1ccccc1)N=[N+]=[N-])C(=O)N[C@@H](CC(F)(F)F)C(=O)N[C@H](/C=C/S(C)(=O)=O)Cc1ccc(CN)cc1
- IC50 [1]: 130 nM
- Ratio IC50 [2]: 6

SMILES: COC[C@H](NC(=O)[C@H](CC(C)C)NC(=O)[C@H](Cc1ccccc1)N=[N+]=[N-])C(=O)N[C@H](/C=C/S(C)(=O)=O)Cc1ccc(CN)cc1
- IC50 [1]: 200 nM
- Ratio IC50 [2]: 25

SMILES: CC(C)[C@H](NC(=O)[C@H](Cc1ccc(CN)cc1)NC(=O)[C@H](Cc1ccccc1)N=[N+]=[N-])C(=O)N[C@@H](CC1CCC2CCCCC2C1)C(=O)[C@@]1(C)CO1 (stereo not given in full)
- Ratio IC50 [2]: 1

SMILES: CC(C)C[C@H](NC(=O)c1ccc(-c2ccccc2)nc1)C(=O)N[C@@H](CC(C)C)C(=O)N[C@H](/C=C/S(C)(=O)=O)Cc1ccc(CN)cc1
- IC50 [1]: 23 nM
- Ratio IC50 [2]: 0.8

SMILES: Cc1ncc(C(=O)N[C@@H](CC(C)C)C(=O)N[C@@H](CC2CCCC3CCCCC32)C(=O)N[C@H](/C=C/S(C)(=O)=O)Cc2ccc(CN)cc2)s1 (stereo not given in full)
- IC50 [1]: 175 nM
- Ratio IC50 [2]: 4

SMILES: CC(C)[C@H](NC(=O)[C@H](Cc1ccc(CN)cc1)NC(=O)[C@H](Cc1ccccc1)N=[N+]=[N-])C(=O)N[C@@H](CC1CC2CCC1C2)C(=O)[C@@]1(C)CO1 (stereo not given in full)
- Ratio IC50 [2]: 2.7

SMILES: Cc1ncc(C(=O)N[C@@H](CC2CCC(C)CC2)C(=O)N[C@@H](CC(C)C)C(=O)N[C@H](/C=C/S(C)(=O)=O)Cc2ccc(CN)cc2)s1 (stereo not given in full)
- IC50 [1]: 325 nM
- Ratio IC50 [2]: 0.8

SMILES: CC(C)C[C@H](NC(=O)c1cc(Cl)ccc1Cl)C(=O)N[C@@H](CC(C)C)C(=O)N[C@H](/C=C/S(C)(=O)=O)Cc1ccc(CN)cc1
- IC50 [1]: 350 nM
- Ratio IC50 [2]: 5

SMILES: CC(C)[C@H](NC(=O)[C@H](Cc1ccc(CN)cc1)NC(=O)[C@H](Cc1ccccc1)N=[N+]=[N-])C(=O)N[C@H](C(=O)[C@@]1(C)CO1)C1CCCCC1
- Ratio IC50 [2]: 1
